Assay results reported in ChEMBL document CHEMBL4396927, “Fluorescent Imidazo[1,5-a]pyridinium Salt for a Potential Cancer Therapy Agent” (ACS Med Chem Lett, 2019).
Activity calls are given as the source filed them. No cut-off for these calls is given here.

How the values were obtained:
[1] = test system: Enterobacteria phage phiX174; assay: Induction of DNA cleavage in supercoiled phiX174 RF I DNA assessed as formation of nicked circular DNA irradiated with 365 nm UVA-LED light under N2 condition measured up to 60 mins by RE-DYE based agarose gel electrophoresis method
HeLa [2] = assay: Photocytotoxicity against human HeLa cells assessed as reduction in cell viability at 2.5 x 10^-4 mol/L preincubated for 24 hrs followed by irradiation with 365 nm UVA-LED light after 60 mins by CCK-8 assay; assay type: functional, cell-based
Method in brief: (§1)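 Salt-stained HeLa cells were irradiated with UVA-LED for 10, 30 or 60 min. Viability was read immediately after irradiation, or after a further 24 h at 37 °C in the dark. Irradiated cells without salt served as control.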

HeLa [3] = assay: Antiproliferative against human HeLa cells assessed as reduction in cell viability at 0.08 x 10^-4 mol/L to 1.25 x 10^-4 mol/L after 24 hrs by CCK-8 assay; assay type: functional, cell-based
Method in brief: (§2)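 HeLa viability was read by CCK-8 after 1 h (acute) or 24 h (subacute) incubation with a concentration series of the salt. The top concentration was 2.5 × 10–4 mol L–1, limited by water solubility. IC50 was estimated, not determined.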

[4] = test system: Enterobacteria phage phiX174; assay: Induction of DNA cleavage in supercoiled phiX174 RF I DNA assessed as formation of nicked circular DNA in presence of UVA-LED irradiation with 365 nm light after 10 mins by RE-DYE based agarose gel electrophoresis method
Method in brief: (§3)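 Supercoiled ΦX174 RF I DNA in TE, with the salt in H2O, was irradiated with UVA-LED for 1, 10, 30, 60 or 180 min. A DNA-only irradiated control was included. Scavenger runs added 1.0 × 10–3 mol L–1 NaN3, KI, DMSO or t-BuOH with 60 min irradiation. Samples were resolved on 0.9% agarose in TAE (40 mmol L–1 Tris-acetate, 1 mmol L–1 EDTA, pH 8.0), and supercoiled (Form I) versus nicked circular (Form II) bands were scored.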

[5] = Drug distribution in human HeLa cell cytoplasm assessed as increase in hydroxyl radical at 2.5 x 10^-4 mol/L preincubated for 24 hrs followed by irradiation with 365 nm UVA-LED light measured at 5 mins interval for 30 mins by OxiORANGE stress marker based laser confocal microscopic analysis; assay type: ADME, subcellular; details: 0.5 h, 250 µM
Method in brief: (§4)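 Live HeLa cells, with or without the salt, were loaded with OxiORANGE (hydroxyl radical) or MitoROS 580 (superoxide) and imaged during UV irradiation for 30 min. Blue fluorescence was taken through a DAPI filter and red through a TRITC filter. Intensities were quantified at endosomal positions, in cytoplasm and for the red probe.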

HeLa [6] = assay: Induction of mitochondrial depolarization in human HeLa cells assessed at 2.5 x 10^-4 mol/L preincubated for 24 hrs followed by irradiation with 365 nm UVA-LED for 30 mins under hypoxic conditions by JC-1 staining based inverted microscopic analysis; assay type: functional, cell-based
Method in brief: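 The JC-1 mitochondrial membrane potential assay was run on salt-stained HeLa cells under UVA-LED irradiation in hypoxic conditions.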

[7] = test system: Enterobacteria phage phiX174; assay: Induction of DNA cleavage in supercoiled phiX174 RF I DNA assessed as DNA photo cleavage irradiated with 365 nm UVA-LED light in presence of KI measured up to 60 mins by RE-DYE based agarose gel electrophoresis method; method in brief: as §3
HeLa [8] = assay: Antiproliferative against human HeLa cells assessed as reduction in cell viability at 2.5 x 10^-4 mol/L after 24 hrs by CCK-8 assay; assay type: functional, cell-based; method in brief: as §2
HeLa [9] = assay: Photocytotoxicity against human HeLa cells assessed as reduction in cell viability at 2.5 x 10^-4 mol/L preincubated for 24 hrs followed by irradiation with 365 nm UVA-LED light for 60 mins and measured after 24 hrs by CCK-8 assay; assay type: functional, cell-based; method in brief: as §1
[10] = Drug localization in human HeLa cells mitochondria at 2.5 x 10^-4 mol/L incubated for 24 hrs by Mitotracker Red staining based inverted microscopic analysis; assay type: ADME; details: 250 µM
Method in brief: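 HeLa cells were stained with the salt and a mitochondrial marker, either without UVA-LED or with marker incubation after 30 min of UVA-LED irradiation. Overlap of cyan and red fluorescence was assessed.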

HeLa [11] = assay: Photocytotoxicity against human HeLa cells assessed as reduction in cell viability at 2.5 x 10^-4 mol/L preincubated for 24 hrs followed by irradiation with 365 nm UVA-LED light after 10 mins by CCK-8 assay; assay type: functional, cell-based; method in brief: as §1
[12] = Drug localization in endosomes of human HeLa cells assessed as co-localization of compound with endosome at 2.5 x 10^-4 mol/L after 24 hrs in presence of endocytosis marker Alexa Fluor 594-conjugated dextran by fluorescence based inverted microscopic analysis; assay type: ADME, subcellular; details: 250 µM
Method in brief: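 HeLa cells were co-incubated with the salt and an endocytosis marker at 37 °C, 5% CO2, for 24 h. Imaging used bright field, cyan fluorescence through a WU filter and red marker fluorescence through a WIY filter, and the images were merged to assess colocalization.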

[13] = Drug distribution in human HeLa cells cytoplasm assessed as increase in super oxide anion level at 2.5 x 10^-4 mol/L preincubated for 24 hrs followed by irradiation with 365 nm UVA-LED light measured at 5 mins interval for 30 mins by MitoROS stress marker based laser confocal microscopic analysis; assay type: ADME, subcellular; details: 0.5 h, 250 µM; method in brief: as §4
HeLa [14] = assay: Induction of mitochondrial depolarization in human HeLa cells assessed at 2.5 x 10^-4 mol/L preincubated for 24 hrs followed by irradiation with 365 nm UVA-LED for 30 mins by JC-1 staining based inverted microscopic analysis; assay type: functional, cell-based
Method in brief: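 Mitochondrial membrane potential was assessed by JC-1 in HeLa cells with or without the salt after UVA-LED irradiation for 0, 30 or 60 min. FCCP served as the depolarization positive control. Imaging used WIY and WU filters plus bright field.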

[15] = test system: Enterobacteria phage phiX174; assay: Induction of DNA cleavage in supercoiled phiX174 RF I DNA assessed as DNA photo cleavage irradiated with 365 nm UVA-LED light in presence of DMSO measured up to 60 mins by RE-DYE based agarose gel electrophoresis method; method in brief: as §3
HeLa [16] = assay: Antiproliferative activity against human HeLa cells assessed as reduction in cell viability by measuring mitochondrial damage at 2.5 x 10^-4 mol/L preincubated for 24 hrs followed by irradiation with 365 nm UVA-LED light after 30 mins by inverted microscopic analysis; assay type: functional, cell-based
[17] = test system: Enterobacteria phage phiX174; assay: Induction of DNA cleavage in supercoiled phiX174 RF I DNA assessed as DNA photo cleavage irradiated with 365 nm UVA-LED light in presence of NaN3 measured up to 60 mins by RE-DYE based agarose gel electrophoresis method; method in brief: as §3
[18] = test system: Enterobacteria phage phiX174; assay: Induction of DNA cleavage in supercoiled phiX174 RF I DNA assessed as DNA photo cleavage irradiated with 365 nm UVA-LED light in presence of t-BuOH measured up to 60 mins by RE-DYE based agarose gel electrophoresis method; method in brief: as §3
[19] = test system: Enterobacteria phage phiX174; assay: Induction of DNA cleavage in supercoiled phiX174 RF I DNA assessed as cleavage of supercoiled DNA in presence of UVA-LED irradiation with 365 nm light after 60 mins by RE-DYE based agarose gel electrophoresis method relative to control; method in brief: as §3
[20] = Drug distribution in human HeLa cells cytoplasm assessed as decrease in dot shaped cyan signals at 2.5 x 10^-4 mol/L after 24 hrs in presence of endocytosis marker Alexa Fluor 594-conjugated dextran followed by irradiation with 365 nm UVA-LED for 10 to 30 mins by fluorescence based inverted microscopic analysis; details: 250 µM
HeLa [21] = assay: Photocytotoxicity against human HeLa cells assessed as reduction in cell viability at 2.5 x 10^-4 mol/L preincubated for 24 hrs followed by irradiation with 365 nm UVA-LED light after 30 mins by CCK-8 assay; assay type: functional, cell-based; method in brief: as §1
HeLa [22] = assay: Antiproliferative against human HeLa cells assessed as reduction in cell viability after 24 hrs by CCK-8 assay; assay type: functional, cell-based; method in brief: as §2

In the case of `C[n+]1c(-c2ccccc2)c2ccccn2c1-c1n2ccccc2c(-c2ccccc2)[n+]1C.[I-].[I-]`, the Activity [1] is reported as “Active”, the Activity (HeLa [2]) is reported as “Active” and the Activity (HeLa [3]) is reported as “inactive”. The Activity [4] was “Active”, the Drug uptake [5] was “Active” and the Activity (HeLa [6]) was “inactive”. The Activity [7] was “Active”, the Activity (HeLa [8]) was “Active” and the Activity (HeLa [9]) was “Active”. For the same compound, the Drug uptake [10] was “Not Active”, the Activity (HeLa [11]) was “inactive” and the Drug uptake [12] was “Active”. For the same compound, the Drug uptake [13] was “Active”, the Activity (HeLa [14]) was “Active” and the Activity [15] was “Active”. The Activity (HeLa [16]) was “Active”, the Activity [17] was “Active” and the Activity [18] was “Active”. The Activity [19] was 100%, the Drug uptake [20] was “Active” and the Activity (HeLa [21]) was “Active”. The IC50 (HeLa [22]) was “Nd(Insoluble)”.
